In PMC5598522 (Toxicology Reports, 2014):

Legend:
[1] = biological target: human dopamine transporter (Homo sapiens, UniProt Q01959); assay: Dopamine transporter radioligand binding
In short: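 Radioligand displacement of RTI-55 from human dopamine transporter expressed in recombinant CHO-K1 cells. Screened first at 10 μM as percent inhibition of specific binding. Then tested at 10 ascending concentrations in half-log steps. IC50 and Hill coefficient from non-linear least-squares regression; Ki by Cheng–Prusoff; four repeats. IC50 then compared with free systemic Cmax.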

[2] = Quantitative whole body autoradiography; type: in vivo, rat; conditions: male rat, [3H] Ticagrelor 3 mg/kg

Chain of human dopamine transporter (Q01959 whole entry): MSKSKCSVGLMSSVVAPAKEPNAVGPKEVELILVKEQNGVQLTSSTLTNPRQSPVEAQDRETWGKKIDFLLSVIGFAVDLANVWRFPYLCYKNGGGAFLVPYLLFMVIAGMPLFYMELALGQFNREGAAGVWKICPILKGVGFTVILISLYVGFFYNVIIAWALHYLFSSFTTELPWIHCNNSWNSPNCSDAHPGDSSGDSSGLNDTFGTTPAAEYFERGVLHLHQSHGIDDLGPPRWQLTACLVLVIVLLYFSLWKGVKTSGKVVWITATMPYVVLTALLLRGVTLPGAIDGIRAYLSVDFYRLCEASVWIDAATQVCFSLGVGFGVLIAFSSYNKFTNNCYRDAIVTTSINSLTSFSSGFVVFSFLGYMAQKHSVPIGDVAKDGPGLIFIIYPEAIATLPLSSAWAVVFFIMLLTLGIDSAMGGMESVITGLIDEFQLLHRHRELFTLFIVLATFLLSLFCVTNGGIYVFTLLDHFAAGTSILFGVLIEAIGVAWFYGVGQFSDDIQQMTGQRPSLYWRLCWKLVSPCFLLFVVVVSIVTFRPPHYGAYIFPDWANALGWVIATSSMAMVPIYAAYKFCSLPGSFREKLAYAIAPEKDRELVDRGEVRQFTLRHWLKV

Compound: CCCSc1nc(N[C@@H]2C[C@H]2c2ccc(F)c(F)c2)c2nnn([C@@H]3C[C@H](OCCO)[C@@H](O)[C@H]3O)c2n1 [Ticagrelor]
- Inhibition of the dopamine transporter at free systemic Cmax levels ([1]; at human free systemic Cmax): minimal inhibition
- Inhibition of the dopamine transporter at free systemic Cmax levels ([1]; at rat free systemic Cmax): > 50%
- Adrenal gland radioactivity ([2]; 5 min): 11.35 μg equivalent/g
- Adrenal gland radioactivity, fold of blood value ([2]; 5 min): 5.33 fold of blood value
- Blood (LSC) radioactivity ([2]; 5 min): 2.131 μg equivalent/g
- Brain radioactivity ([2]; 5 min): 0.05 μg equivalent/g
- Brain radioactivity, fold of blood value ([2]; 5 min): 0.02 fold of blood value
- Brown fat radioactivity ([2]; 5 min): 1.35 μg equivalent/g
- Brown fat radioactivity, fold of blood value ([2]; 5 min): 0.63 fold of blood value
- Eye radioactivity ([2]; 5 min): 0.50 μg equivalent/g
- Eye radioactivity, fold of blood value ([2]; 5 min): 0.23 fold of blood value
- Heart radioactivity ([2]; 5 min): 9.15 μg equivalent/g
- Heart radioactivity, fold of blood value ([2]; 5 min): 4.29 fold of blood value
- Kidney radioactivity ([2]; 5 min): 10.62 μg equivalent/g
- Kidney radioactivity, fold of blood value ([2]; 5 min): 4.98 fold of blood value
- Liver radioactivity ([2]; 5 min): 16.11 μg equivalent/g
- Liver radioactivity, fold of blood value ([2]; 5 min): 7.56 fold of blood value
- Lung radioactivity ([2]; 5 min): 7.31 μg equivalent/g
- Lung radioactivity, fold of blood value ([2]; 5 min): 3.43 fold of blood value
- Pancreas radioactivity ([2]; 5 min): 7.35 μg equivalent/g
- Pancreas radioactivity, fold of blood value ([2]; 5 min): 3.45 fold of blood value
- Pituitary gland radioactivity ([2]; 5 min): 8.03 μg equivalent/g
- Pituitary gland radioactivity, fold of blood value ([2]; 5 min): 3.77 fold of blood value
- Salivary gland radioactivity ([2]; 5 min): 3.66 μg equivalent/g
- Salivary gland radioactivity, fold of blood value ([2]; 5 min): 1.72 fold of blood value
- Skeletal muscle radioactivity ([2]; 5 min): 3.15 μg equivalent/g
- Skeletal muscle radioactivity, fold of blood value ([2]; 5 min): 1.48 fold of blood value
- Spinal cord radioactivity ([2]; 5 min): 0.05 μg equivalent/g
- Spinal cord radioactivity, fold of blood value ([2]; 5 min): 0.02 fold of blood value
- Spleen radioactivity ([2]; 5 min): 4.86 μg equivalent/g
- Spleen radioactivity, fold of blood value ([2]; 5 min): 2.28 fold of blood value
- Stomach wall radioactivity ([2]; 5 min): 7.11 μg equivalent/g
- Stomach wall radioactivity, fold of blood value ([2]; 5 min): 3.34 fold of blood value
- Thymus radioactivity ([2]; 5 min): 0.99 μg equivalent/g
- Thymus radioactivity, fold of blood value ([2]; 5 min): 0.46 fold of blood value
- Thyroid gland radioactivity ([2]; 5 min): 7.84 μg equivalent/g
- Thyroid gland radioactivity, fold of blood value ([2]; 5 min): 3.68 fold of blood value
- Adrenal gland radioactivity ([2]; 0.5 h): 5.26 μg equivalent/g
- Adrenal gland radioactivity, fold of blood value ([2]; 0.5 h): 5.16 fold of blood value
- Blood (LSC) radioactivity ([2]; 0.5 h): 1.02 μg equivalent/g
- Brain radioactivity ([2]; 0.5 h): 0.04/0.04 μg equivalent/g
- Brain radioactivity, fold of blood value ([2]; 0.5 h): 0.04/0.04 fold of blood value
- Brown fat radioactivity ([2]; 0.5 h): 0.95 μg equivalent/g
- Brown fat radioactivity, fold of blood value ([2]; 0.5 h): 0.93 fold of blood value
- Eye radioactivity ([2]; 0.5 h): 0.04/0.04 μg equivalent/g
- Eye radioactivity, fold of blood value ([2]; 0.5 h): 0.04/0.04 fold of blood value
- Heart radioactivity ([2]; 0.5 h): 4.94 μg equivalent/g
- Heart radioactivity, fold of blood value ([2]; 0.5 h): 4.84 fold of blood value
- Kidney radioactivity ([2]; 0.5 h): 6.77 μg equivalent/g
- Kidney radioactivity, fold of blood value ([2]; 0.5 h): 6.64 fold of blood value
- Liver radioactivity ([2]; 0.5 h): 8.44 μg equivalent/g
- Liver radioactivity, fold of blood value ([2]; 0.5 h): 8.27 fold of blood value
- Lung radioactivity ([2]; 0.5 h): 3.90 μg equivalent/g
- Lung radioactivity, fold of blood value ([2]; 0.5 h): 3.82 fold of blood value
- Pancreas radioactivity ([2]; 0.5 h): 7.83 μg equivalent/g
- Pancreas radioactivity, fold of blood value ([2]; 0.5 h): 7.68 fold of blood value
- Pituitary gland radioactivity ([2]; 0.5 h): 7.03 μg equivalent/g
- Pituitary gland radioactivity, fold of blood value ([2]; 0.5 h): 6.89 fold of blood value
- Salivary gland radioactivity ([2]; 0.5 h): 5.57 μg equivalent/g
- Salivary gland radioactivity, fold of blood value ([2]; 0.5 h): 5.46 fold of blood value
- Skeletal muscle radioactivity ([2]; 0.5 h): 3.26 μg equivalent/g
- Skeletal muscle radioactivity, fold of blood value ([2]; 0.5 h): 3.20 fold of blood value
- Spinal cord radioactivity ([2]; 0.5 h): 0.04/0.04 μg equivalent/g
- Spinal cord radioactivity, fold of blood value ([2]; 0.5 h): 0.04/0.04 fold of blood value
- Spleen radioactivity ([2]; 0.5 h): 3.81 μg equivalent/g
- Spleen radioactivity, fold of blood value ([2]; 0.5 h): 3.74 fold of blood value
- Stomach wall radioactivity ([2]; 0.5 h): 7.17 μg equivalent/g
- Stomach wall radioactivity, fold of blood value ([2]; 0.5 h): 7.03 fold of blood value
- Thymus radioactivity ([2]; 0.5 h): 1.28 μg equivalent/g
- Thymus radioactivity, fold of blood value ([2]; 0.5 h): 1.25 fold of blood value
- Thyroid gland radioactivity ([2]; 0.5 h): 3.85 μg equivalent/g
- Thyroid gland radioactivity, fold of blood value ([2]; 0.5 h): 3.77 fold of blood value
- Adrenal gland radioactivity ([2]; 2 h): 1.19 μg equivalent/g
- Adrenal gland radioactivity, fold of blood value ([2]; 2 h): 2.57 fold of blood value
- Blood (LSC) radioactivity ([2]; 2 h): 0.463 μg equivalent/g
- Brain radioactivity ([2]; 2 h): 0.02 μg equivalent/g
- Brain radioactivity, fold of blood value ([2]; 2 h): 0.04 fold of blood value
- Brown fat radioactivity ([2]; 2 h): 0.46 μg equivalent/g
- Brown fat radioactivity, fold of blood value ([2]; 2 h): 0.99 fold of blood value
- Eye radioactivity ([2]; 2 h): 0.01 μg equivalent/g
- Eye radioactivity, fold of blood value ([2]; 2 h): 0.02 fold of blood value
